Calls of active or inactive are those of the source.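 The calls were made as follows, unless noted: active = fluorescence slope higher than the sample average by over 3 SD (cut at about -0.22 in these data, passing the limit was not always enough); inactive = the rest.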
Assays:
[1] = inhibitors of TNFa-induced NFkB p65 translocation, primary screen, imaging, HUVEC, MLSMR starter and 10KST1 sets (AID 438;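 active = inhibition above 20% together with a positive visual image hit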;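 also: compound added about 3h40 before a 20 min TNFalpha stimulation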;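 as to inhibition: signal is the nuclear over cytoplasmic p65 intensity ratio per well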); settings: HUVEC TNFa-induced p65 nuclear translocation; cell count: measured here: nuclei count (cytotoxicity indicator), at 2.08 µM; inhibition: at 2 µM, stronger effect = higher value, 0% TNFa-plus-vehicle, 100% no-TNFa wells
[2] = inhibitors of mutant huntingtin aggregation, primary screen, imaging, exon1htt(103Q)mCFP cells, high-content imaging (AID 483;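 active = visual image review flags a hit and inhibition of aggregation exceeds 20%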;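 also: compound exposure lasted 3 days before fixation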;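 as to nuclei count: percent of the per-plate median nuclei count of sample wells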); settings: exon1htt(103Q)mCFP cell line, aggregate imaging, at 2 µM; inhibition of aggregation: stronger effect = higher value; nuclei count: measured here: cell count, toxicity
[3] = inhibitors of E-selectin induction by TNFa, primary screen, imaging, HUVEC, immunofluorescence, MLSMR starter and 10KST1 sets (AID 487;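 active = visually confirmed hit in the image check and inhibition above 20%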;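 as to inhibition: signal is fraction of cell area covered by stained E-selectin grains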;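 as to nuclei count: 100% = median nuclei count of all wells on the same plate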); settings: HUVEC TNFalpha-induced E-selectin immunofluorescence imaging, at 2 µM; inhibition: stronger effect = higher value; nuclei count: measured here: cell number, toxicity
[4] = molecular target: Voltage-gated potassium channel subunit beta-2 (Rattus norvegicus) (UniProt P62483); assay: KvBeta enzyme negative modulators, primary screen, biochemical, NADPH fluorescence (AID 622); settings: recombinant KvBeta, 4-cyanobenzaldehyde reduction, at 10 µM, stronger effect = higher value;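 also: slope of raw intensity against log time taken from 70 to 1610 s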
Voltage-gated potassium channel subunit beta-2 (Rattus norvegicus), sequence (P62483 whole entry, looked up): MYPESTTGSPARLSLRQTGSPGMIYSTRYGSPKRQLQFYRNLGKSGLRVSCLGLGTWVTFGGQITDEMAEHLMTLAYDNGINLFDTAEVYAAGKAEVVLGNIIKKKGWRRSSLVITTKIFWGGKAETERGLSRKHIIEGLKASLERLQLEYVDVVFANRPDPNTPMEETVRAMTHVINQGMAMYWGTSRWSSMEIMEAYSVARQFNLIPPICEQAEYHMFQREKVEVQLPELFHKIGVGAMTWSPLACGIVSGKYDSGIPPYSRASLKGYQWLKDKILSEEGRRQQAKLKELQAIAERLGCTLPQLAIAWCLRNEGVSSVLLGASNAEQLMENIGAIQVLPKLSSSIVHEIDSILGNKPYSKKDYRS

[5] = molecular target: Voltage-gated potassium channel subunit beta-2 (Rattus norvegicus) (UniProt P62483); assay: KvBeta positive modulators, primary screen, biochemical, NADPH fluorescence (AID 623;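 active = NADPH fluorescence slope more negative than the mean of all samples by about 3 SD, 99.7% confidence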;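 also: fluorescence intensity change per second fitted from 20 to 320 s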); settings: Recombinant KvBeta, NADPH fluorescence decrease slope, 10 min; at 10 µM; stronger effect = lower value
[6] = molecular target: Muscarinic acetylcholine receptor M4 (Homo sapiens) (UniProt P08173); assay: compounds altering M4/GIRK thallium flux, either direction, primary screen, M4 allosteric agonist project, cell-based, HEK293 M4/GIRK, BTC-AM (AID 625;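 active = fluorescence slope after compound addition differing from the mean of all tested samples at 99.7% confidence, mostly higher but some lower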;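 also: thallium influx through GIRK channels coupled to M4 in HEK293 cells with BTC-AM dye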); settings: at 10 µM, actives lie on both sides
Muscarinic acetylcholine receptor M4 (Homo sapiens), sequence (P08173 whole entry, looked up): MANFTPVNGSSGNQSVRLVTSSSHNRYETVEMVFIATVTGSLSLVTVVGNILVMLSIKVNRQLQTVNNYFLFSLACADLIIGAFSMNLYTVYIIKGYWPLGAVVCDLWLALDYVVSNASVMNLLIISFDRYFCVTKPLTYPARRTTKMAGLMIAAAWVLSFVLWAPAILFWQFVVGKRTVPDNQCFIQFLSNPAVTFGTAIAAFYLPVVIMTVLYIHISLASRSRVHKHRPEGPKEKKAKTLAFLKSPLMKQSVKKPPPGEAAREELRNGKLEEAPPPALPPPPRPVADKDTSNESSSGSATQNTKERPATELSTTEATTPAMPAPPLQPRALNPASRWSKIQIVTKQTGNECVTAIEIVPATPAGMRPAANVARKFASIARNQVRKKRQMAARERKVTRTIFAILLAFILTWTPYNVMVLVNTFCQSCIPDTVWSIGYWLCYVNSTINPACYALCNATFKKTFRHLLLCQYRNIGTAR
Method in brief: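 assay system = HEK293 cells with M4 receptor and GIRK channels | medium = pH 7.3 thallium assay buffer | doses = 10 µM final, single point | timing = cells overnight at 37 °C, BTC-AM loading 1 h, reads 2 min total | signal = BTC-AM fluorescence, 1 Hz kinetic reads | read-out = post-addition slope, 15–24 s, of baseline-normalized fluorescence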

[7] = inhibitors of Sendai virus-induced IRF3 signaling, primary screen, TLR/RLR signaling modifier project, cell-based, Sendai virus stimulus, luciferase, 10K MLSCN set (AID 602276;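 active = inhibition at or above 50% at 10 µM; inactive = inhibition below 50%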;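 also: firefly luciferase from ISG56 promoter only with Renilla not read in this screen; 0% = Sendai virus plus DMSO and 100% = medium plus DMSO without virus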); settings: HEK293 RL24 IRF3 luciferase reporter, at 10 µM, stronger effect = higher value
[8] = inhibitors of poly I:C-induced TLR3 signaling, primary screen, cell-based, poly I:C stimulus, luciferase, 10K MLSCN set (AID 602277;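 active = inhibition of the reporter signal at or above 50%; inactive = inhibition below 50%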); settings: HEK293-TLR3 RL24 IRF3 luciferase reporter, at 10 µM, stronger effect = higher value

SMILES	cell count [1]	inhibition [1]	inhibition of aggregation [2]	nuclei count [2] [%]	inhibition [3]	nuclei count [3] [%]	fluorescence slope [4]	NADPH fluorescence slope [5]	fluorescence slope [6]	inhibition [7]	inhibition [8]
Cc1cc(-c2ccccc2)nc2cc(C(=O)NCCCn3ccnc3)nn12	908	6.4% (inactive)	19.7% (inactive)	86.1	-160% (inactive)	112	-0.362 (inactive)	1.5e-05 (inactive)	0.007 (inactive)	16.4% (inactive)	25.4% (inactive)
Cc1cc(C)n(CCCNC(=O)c2ccc3c(c2)NC(=O)CS3)n1	722	-0.6% (inactive)	-34.8% (inactive)	87.8	10.7% (inactive)	106	-0.416 (inactive)	-1.2e-05 (inactive)	0.00708 (inactive)	14.3% (inactive)	28.3% (inactive)
Cc1cc(C)c(C)c(S(=O)(=O)Nc2ccc(O)cc2)c1C	187	-8.6% (inactive)	37.3% (active)	87.5	-7.7% (inactive)	74.8	-0.539 (inactive)	-1.7e-05 (inactive)	0.00478 (inactive)	10.8% (inactive)	18.5% (inactive)
O=C(O)C1CC(=O)N(Cc2ccccc2)C1 (centres undefined)	398	-1.8% (inactive)	-0.4% (inactive)	110	-43.7% (inactive)	127	-0.526 (inactive)	-0.00016 (inactive)	0.00382 (inactive)	16.7% (inactive)	17% (inactive)
CC(=O)c1cc(C#N)c(SCC(=O)OC(C)C)nc1C	464	-5.3% (inactive)	-14.7% (inactive)	118	-22.4% (inactive)	121	-0.26 (inactive)	-2.7e-05 (inactive)	0.00594 (inactive)	9.07% (inactive)	-11% (inactive)
CCOC(=O)c1sc(NS(=O)(=O)c2ccc(NC(C)=O)cc2)nc1C	701	-3.5% (inactive)	-10.1% (inactive)	99.8	1% (inactive)	94.9	-0.448 (inactive)	1.6e-05 (inactive)	0.00462 (inactive)	11.5% (inactive)	19.8% (inactive)
Cc1cc(N2C(=O)C3C4C=CC(C4)C3C2=O)ccc1Br (centres undefined)	775	18.7% (inactive)	0.6% (inactive)	110	98.6% (active)	42	-0.502 (inactive)	-5.3e-05 (inactive)	0.00619 (inactive)	-31.9% (inactive)	100% (active)
Cn1cccc1-c1cc(C(=O)O)[nH]n1	825	-8.7% (inactive)	7.8% (inactive)	56.8	-57.9% (inactive)	139	-0.465 (inactive)	-0.000188 (inactive)	0.00382 (inactive)	15.5% (inactive)	15.9% (inactive)
O=C(Nc1cccc(NC(=O)c2cccnc2)c1)c1cccnc1	515	-3.3% (inactive)	-15.9% (inactive)	96.4	2.1% (inactive)	103	-0.271 (inactive)	-1.6e-05 (inactive)	0.0055 (inactive)	15.2% (inactive)	11% (inactive)
O=S1(=O)Nc2c(ccc3cccnc23)-c2ccccc21	318	77.8% (active)	-31.5% (inactive)	50.8	47.4% (inactive)	94.2	-0.465 (inactive)	-0.000334 (inactive)	0.00395 (inactive)	-4.82% (inactive)	-17.5% (inactive)
CCCOc1ccc(N2C(=O)CC(NCCCN3CCC(C(N)=O)CC3)C2=O)cc1 (centres undefined)	322	-0.7% (inactive)	9.6% (inactive)	121	-32% (inactive)	110	-0.429 (inactive)	-4.4e-05 (inactive)	0.00445 (inactive)	19.4% (inactive)	19.7% (inactive)
Nc1c(C(=O)NCCc2ccccc2)nnn1Cc1ccccc1	564	4.8% (inactive)	24.6% (inactive)	69.8	-6.5% (inactive)	98.3	-0.571 (inactive)	-4.3e-05 (inactive)	0.00544 (inactive)	-11.8% (inactive)	-13.7% (inactive)
Cc1noc(C)c1S(=O)(=O)N1CCC(C(=O)N2CCN(Cc3ccc4c(c3)OCO4)CC2)CC1	721	-6.9% (inactive)	8.9% (inactive)	107	-40.5% (inactive)	103	-0.498 (inactive)	1.3e-06 (inactive)	0.00556 (inactive)	13.4% (inactive)	17.8% (inactive)
COc1ccc(OC)c(C(=O)c2nc3c(n2O)CCCCC3)c1	332	-1.1% (inactive)	-40.7% (inactive)	114	-55% (inactive)	103	-0.567 (inactive)	-6.5e-05 (inactive)	0.00381 (inactive)	5.91% (inactive)	7.03% (inactive)
Nc1cc(-c2ccccc2)ccc1O	329	6.3% (inactive)	33.9% (active)	88.4	-40.6% (inactive)	103	-0.314 (inactive)	-1.6e-05 (inactive)	0.00771 (inactive)	-0.254% (inactive)	1.06% (inactive)
O=C(Nc1ccc(CN2CCOCC2)cc1)c1cc2ccccc2oc1=O	426	3.6% (inactive)	-12.6% (inactive)	118	-218% (inactive)	146	-0.53 (inactive)	-7.9e-05 (inactive)	0.00463 (inactive)	0.662% (inactive)	29.5% (inactive)
CCOC(=O)N1CCC(NC(=O)c2ccc3c(c2)N(C)CCS3)CC1	368	-0.7% (inactive)	17.8% (inactive)	113	-131% (inactive)	126	-0.0303 (active)	1.7e-06 (inactive)	0.00744 (inactive)	13% (inactive)	21.9% (inactive)
CCOc1ccccc1C1CC(=O)NC(SCC)=C1C#N (centres undefined)	465	-13% (inactive)	18.7% (inactive)	84.4	-10% (inactive)	130	-0.326 (inactive)	-7.3e-05 (inactive)	0.00457 (inactive)	9.15% (inactive)	17.5% (inactive)
CCOC(=O)C1=C(Cn2cnc3ccccc32)NC(=O)NC1c1cc(C)ccc1C (centres undefined)	562	-10.3% (inactive)	-15.4% (inactive)	106	0.3% (inactive)	104	-0.461 (inactive)	-1.9e-05 (inactive)	0.00427 (inactive)	27.2% (inactive)	19% (inactive)
O=C(O)COc1ccc(Oc2ccccc2)cc1	357	0.5% (inactive)	0.7% (inactive)	103	-8.6% (inactive)	112	-0.567 (inactive)	1.9e-05 (inactive)	0.00744 (inactive)	3.08% (inactive)	9.93% (inactive)
O=C(CCSc1ccccc1)N1CCOCC1	339	0.4% (inactive)	-7.3% (inactive)	104	-90.9% (inactive)	105	-0.562 (inactive)	-0.000154 (inactive)	0.00456 (inactive)	-18.7% (inactive)	-64.6% (inactive)
CC1(C)CC(=O)C2=C(C1)Nc1nc(SCCN3CCOCC3)[nH]c(=O)c1C2c1cccs1 (centres undefined)	549	-8.4% (inactive)	-11.8% (inactive)	50.7	-42.7% (inactive)	104	-0.57 (inactive)	-3e-05 (inactive)	0.00647 (inactive)	-3.95% (inactive)	-12.2% (inactive)
O=C(Cc1nn[nH]n1)NCCC1=CCCCC1	402	1.7% (inactive)	2.5% (inactive)	99.7	-1.4% (inactive)	113	-0.567 (inactive)	-8.7e-06 (inactive)	0.00606 (inactive)	5.61% (inactive)	18% (inactive)
NC(=O)CSc1nnc(-c2ccc(O)cc2)n1Cc1ccco1	371	-0.2% (inactive)	18.6% (inactive)	98.1	-112% (inactive)	93.2	-0.531 (inactive)	-4.4e-05 (inactive)	0.00558 (inactive)	11.3% (inactive)	19.8% (inactive)
COc1cc2c(cc1OC)CN(Cc1nc3ccsc3c(=O)[nH]1)CC2	335	-6.2% (inactive)	26.3% (inactive)	93	-5.2% (inactive)	110	-0.579 (inactive)	-3.9e-05 (inactive)	0.0061 (inactive)	24.1% (inactive)	41.1% (inactive)
Nc1nc(-c2ccccc2)cc(C(F)(F)F)n1	457	-7.5% (inactive)	1.3% (inactive)	98.1	-11.2% (inactive)	107	-0.571 (inactive)	1.4e-06 (inactive)	0.00753 (inactive)	11% (inactive)	6.96% (inactive)
CC(Sc1nnnn1-c1ccccc1)C(=O)Nc1ccc(Cl)cn1 (centres undefined)	570	-12.8% (inactive)	-5.6% (inactive)	108	-139% (inactive)	131	-0.426 (inactive)	2.6e-05 (inactive)	0.00566 (inactive)	16% (inactive)	19.9% (inactive)
CCn1c(=O)cc(OCC(=O)Nc2cc(C)ccn2)c2ccccc21	300	-0.6% (inactive)	-7.1% (inactive)	101	-11.5% (inactive)	126	-0.537 (inactive)	-5.7e-06 (inactive)	0.00495 (inactive)	13.4% (inactive)	21.3% (inactive)
CCOC(=O)N1CCN(C(=O)C2c3cc(OC)c(OC)cc3C(=O)N3CCc4ccccc4C23)CC1 (centres undefined)	312	0.5% (inactive)	13.5% (inactive)	104	6.9% (inactive)	102	-0.397 (inactive)	4.3e-05 (inactive)	0.00684 (inactive)	14.7% (inactive)	13.6% (inactive)
